Measured values published in the M2OR odorant receptor database.
Positions count from the first letter of the chain named.

How the values were obtained:
Conditions in all cases: stereoisomer not certain
OR4S2 (Homo sapiens) = target: T1, OR4S2 (Homo sapiens) (UniProt Q8NH73)
T1 sequence (whole entry): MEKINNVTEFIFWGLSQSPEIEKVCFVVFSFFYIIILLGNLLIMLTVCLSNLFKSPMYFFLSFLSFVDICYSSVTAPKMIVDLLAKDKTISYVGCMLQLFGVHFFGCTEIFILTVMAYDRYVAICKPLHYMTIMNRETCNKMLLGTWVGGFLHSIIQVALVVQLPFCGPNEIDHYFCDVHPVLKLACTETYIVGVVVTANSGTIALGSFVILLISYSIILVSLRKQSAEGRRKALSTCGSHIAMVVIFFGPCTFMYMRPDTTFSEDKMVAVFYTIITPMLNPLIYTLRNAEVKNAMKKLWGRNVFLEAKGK
Method in brief: (§1)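 Transient luciferase assays in mammalian cell lines were common, though methods varied by source. The values come from published papers and their supplementary material, with extra details from the original authors when needed. Responsive refers to a measured signal the original authors judged statistically different from baseline, and non-responsive (inactive) to the remainder.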

OR4X1 (Homo sapiens) = target: T2, OR4X1 (Homo sapiens) (UniProt Q8NH49)
T2 sequence (whole entry): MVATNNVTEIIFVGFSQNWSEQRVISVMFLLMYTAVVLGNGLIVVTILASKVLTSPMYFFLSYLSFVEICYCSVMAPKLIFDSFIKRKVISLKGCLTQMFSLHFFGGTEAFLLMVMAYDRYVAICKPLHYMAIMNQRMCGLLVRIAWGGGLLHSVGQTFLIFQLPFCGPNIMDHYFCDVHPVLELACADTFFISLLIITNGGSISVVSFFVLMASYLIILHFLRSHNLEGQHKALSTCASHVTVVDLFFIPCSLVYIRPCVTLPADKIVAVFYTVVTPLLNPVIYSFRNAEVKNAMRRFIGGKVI
Method in brief: as §1

OR4X2 (Homo sapiens) = target: T3, OR4X2 (Homo sapiens) (UniProt Q8NGF9)
T3 sequence (whole entry): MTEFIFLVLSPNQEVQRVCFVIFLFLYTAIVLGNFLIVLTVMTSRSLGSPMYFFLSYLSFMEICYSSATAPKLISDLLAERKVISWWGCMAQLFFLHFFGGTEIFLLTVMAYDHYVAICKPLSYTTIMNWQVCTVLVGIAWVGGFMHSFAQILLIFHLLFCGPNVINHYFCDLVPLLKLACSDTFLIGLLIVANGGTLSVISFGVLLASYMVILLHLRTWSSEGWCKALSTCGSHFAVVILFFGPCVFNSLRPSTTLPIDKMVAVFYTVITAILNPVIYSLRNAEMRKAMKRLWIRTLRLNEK
Method in brief: as §1

OR51A2 (Homo sapiens) = target: T4, OR51A2 (Homo sapiens) (UniProt Q8NGJ7)
T4 sequence (whole entry): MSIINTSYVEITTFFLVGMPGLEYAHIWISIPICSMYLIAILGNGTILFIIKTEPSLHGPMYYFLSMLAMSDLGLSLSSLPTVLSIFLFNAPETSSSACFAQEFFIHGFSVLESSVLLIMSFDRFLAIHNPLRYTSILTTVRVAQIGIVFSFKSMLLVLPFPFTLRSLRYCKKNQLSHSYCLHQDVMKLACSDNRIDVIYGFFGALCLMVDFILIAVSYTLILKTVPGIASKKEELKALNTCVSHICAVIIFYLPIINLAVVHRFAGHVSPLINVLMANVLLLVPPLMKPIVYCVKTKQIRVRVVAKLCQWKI
Method in brief: as §1

OR51A4 (Homo sapiens) = target: T5, OR51A4 (Homo sapiens) (UniProt Q8NGJ6)
T5 sequence (whole entry): T4 sequence (whole entry) with G59E, T94I, S97N, S167N, P227L, E235Q, G267R, M288T, K289N, W311R
Method in brief: as §1

OR51A7 (Homo sapiens) = target: T6, OR51A7 (Homo sapiens) (UniProt Q8NH64)
T6 sequence (whole entry): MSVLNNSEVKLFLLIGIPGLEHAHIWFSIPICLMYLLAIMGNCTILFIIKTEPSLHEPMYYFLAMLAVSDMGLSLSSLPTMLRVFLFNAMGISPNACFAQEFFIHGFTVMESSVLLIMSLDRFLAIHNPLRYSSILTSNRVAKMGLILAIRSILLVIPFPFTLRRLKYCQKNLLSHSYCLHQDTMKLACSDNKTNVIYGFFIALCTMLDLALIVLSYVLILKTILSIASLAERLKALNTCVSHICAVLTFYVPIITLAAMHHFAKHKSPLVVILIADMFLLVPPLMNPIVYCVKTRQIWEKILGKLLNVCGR
Method in brief: as §1

OR51B2 (Homo sapiens) = target: T7, OR51B2 (Homo sapiens) (UniProt Q9Y5P1)
T7 sequence (whole entry): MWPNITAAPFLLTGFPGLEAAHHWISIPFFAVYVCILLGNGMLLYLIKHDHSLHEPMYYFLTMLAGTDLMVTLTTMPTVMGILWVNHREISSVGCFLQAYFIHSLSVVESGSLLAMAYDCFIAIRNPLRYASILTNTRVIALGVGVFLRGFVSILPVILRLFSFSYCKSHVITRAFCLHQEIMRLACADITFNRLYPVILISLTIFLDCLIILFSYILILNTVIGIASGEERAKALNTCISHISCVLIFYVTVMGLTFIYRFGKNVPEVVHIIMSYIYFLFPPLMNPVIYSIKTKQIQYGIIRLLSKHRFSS
Method in brief: as §1

OR51B4 (Homo sapiens) = target: T8, OR51B4 (Homo sapiens) (UniProt Q9Y5P0)
T8 sequence (whole entry): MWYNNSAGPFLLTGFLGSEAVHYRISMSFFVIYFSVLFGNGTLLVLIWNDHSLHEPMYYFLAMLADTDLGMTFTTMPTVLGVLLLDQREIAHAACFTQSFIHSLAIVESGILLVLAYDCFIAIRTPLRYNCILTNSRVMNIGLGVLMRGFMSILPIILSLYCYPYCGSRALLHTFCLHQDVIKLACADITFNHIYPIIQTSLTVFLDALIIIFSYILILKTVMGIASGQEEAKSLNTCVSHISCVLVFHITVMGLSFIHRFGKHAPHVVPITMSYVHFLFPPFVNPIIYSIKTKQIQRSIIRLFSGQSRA
Method in brief: as §1

OR51B5 (Homo sapiens) = target: T9, OR51B5 (Homo sapiens) (UniProt Q9H339)
T9 sequence (whole entry): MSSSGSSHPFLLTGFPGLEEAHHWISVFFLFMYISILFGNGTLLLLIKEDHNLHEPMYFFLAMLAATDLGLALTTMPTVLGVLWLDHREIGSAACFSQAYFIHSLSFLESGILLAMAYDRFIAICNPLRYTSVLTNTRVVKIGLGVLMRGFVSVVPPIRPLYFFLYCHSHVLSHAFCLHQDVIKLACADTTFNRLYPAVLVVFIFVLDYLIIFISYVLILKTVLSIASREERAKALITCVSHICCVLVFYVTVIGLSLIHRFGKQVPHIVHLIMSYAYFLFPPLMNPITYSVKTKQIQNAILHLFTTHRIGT
Method in brief: as §1

OR51B6 (Homo sapiens) = target: T10, OR51B6 (Homo sapiens) (UniProt Q9H340)
T10 sequence (whole entry): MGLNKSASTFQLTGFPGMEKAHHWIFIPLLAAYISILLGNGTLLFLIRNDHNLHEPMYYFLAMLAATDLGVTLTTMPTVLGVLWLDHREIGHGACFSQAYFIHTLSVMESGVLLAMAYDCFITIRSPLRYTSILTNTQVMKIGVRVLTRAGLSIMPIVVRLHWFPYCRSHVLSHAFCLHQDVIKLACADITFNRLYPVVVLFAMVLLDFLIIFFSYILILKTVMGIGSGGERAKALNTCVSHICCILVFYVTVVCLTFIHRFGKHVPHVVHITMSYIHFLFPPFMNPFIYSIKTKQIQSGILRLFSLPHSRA
Method in brief: as §1

OR51D1 (Homo sapiens) = target: T11, OR51D1 (Homo sapiens) (UniProt Q8NGF3)
T11 sequence (whole entry): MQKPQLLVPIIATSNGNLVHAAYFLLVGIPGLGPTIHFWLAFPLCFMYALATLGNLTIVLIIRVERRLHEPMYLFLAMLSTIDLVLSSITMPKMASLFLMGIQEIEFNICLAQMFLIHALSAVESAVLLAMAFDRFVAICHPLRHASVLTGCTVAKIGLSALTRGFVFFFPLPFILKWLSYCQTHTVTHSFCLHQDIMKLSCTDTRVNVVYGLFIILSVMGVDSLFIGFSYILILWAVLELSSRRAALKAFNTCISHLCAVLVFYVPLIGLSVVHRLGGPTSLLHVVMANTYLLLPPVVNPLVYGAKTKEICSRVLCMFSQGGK
Method in brief: as §1

OR51E1 (Homo sapiens) = target: T12, OR51E1 (Homo sapiens) (UniProt Q8TCB6)
T12 sequence (whole entry): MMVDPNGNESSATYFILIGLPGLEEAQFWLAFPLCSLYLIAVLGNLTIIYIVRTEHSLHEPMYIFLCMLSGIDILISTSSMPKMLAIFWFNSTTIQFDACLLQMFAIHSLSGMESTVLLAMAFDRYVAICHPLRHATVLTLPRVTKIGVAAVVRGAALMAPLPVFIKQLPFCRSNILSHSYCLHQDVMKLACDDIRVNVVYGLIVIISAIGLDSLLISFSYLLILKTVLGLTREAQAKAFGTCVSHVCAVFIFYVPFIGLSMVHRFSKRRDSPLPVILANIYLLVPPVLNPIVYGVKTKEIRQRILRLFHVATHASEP
Method in brief: as §1

OR51E2 (Homo sapiens) = target: T13, OR51E2 (Homo sapiens) (UniProt Q9H255)
T13 sequence (whole entry): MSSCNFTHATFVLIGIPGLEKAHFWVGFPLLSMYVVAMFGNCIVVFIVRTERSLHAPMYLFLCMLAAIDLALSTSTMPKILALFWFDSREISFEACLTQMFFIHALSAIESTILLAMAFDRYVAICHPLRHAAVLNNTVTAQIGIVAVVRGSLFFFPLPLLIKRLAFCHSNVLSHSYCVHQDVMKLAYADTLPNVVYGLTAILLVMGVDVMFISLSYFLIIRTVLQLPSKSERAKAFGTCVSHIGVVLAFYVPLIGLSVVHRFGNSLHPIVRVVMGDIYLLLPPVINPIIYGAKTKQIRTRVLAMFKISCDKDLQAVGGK
Method in brief: as §1

OR51F2 (Homo sapiens) = target: T14, OR51F2 (Homo sapiens) (UniProt Q8NH61)
T14 sequence (whole entry): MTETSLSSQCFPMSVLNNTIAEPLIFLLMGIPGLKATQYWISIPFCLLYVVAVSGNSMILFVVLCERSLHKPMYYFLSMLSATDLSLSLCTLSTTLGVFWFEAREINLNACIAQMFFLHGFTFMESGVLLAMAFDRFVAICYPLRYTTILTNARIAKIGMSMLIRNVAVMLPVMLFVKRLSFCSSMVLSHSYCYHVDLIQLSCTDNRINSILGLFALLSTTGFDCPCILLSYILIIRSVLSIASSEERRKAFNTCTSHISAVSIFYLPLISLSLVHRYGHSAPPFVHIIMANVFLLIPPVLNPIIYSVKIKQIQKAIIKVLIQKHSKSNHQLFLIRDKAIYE
Method in brief: as §1

OR51G1 (Homo sapiens) = target: T15, OR51G1 (Homo sapiens) (UniProt Q8NGK1)
T15 sequence (whole entry): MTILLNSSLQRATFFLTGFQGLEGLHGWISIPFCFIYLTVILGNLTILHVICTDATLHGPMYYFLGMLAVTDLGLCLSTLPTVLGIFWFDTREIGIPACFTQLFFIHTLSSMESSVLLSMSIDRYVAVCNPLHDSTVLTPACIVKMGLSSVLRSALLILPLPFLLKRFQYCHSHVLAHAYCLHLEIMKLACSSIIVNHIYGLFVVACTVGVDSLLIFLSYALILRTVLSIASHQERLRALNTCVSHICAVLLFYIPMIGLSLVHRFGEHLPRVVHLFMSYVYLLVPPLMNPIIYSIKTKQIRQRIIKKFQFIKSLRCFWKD
Method in brief: as §1

OR51G2 (Homo sapiens) = target: T16, OR51G2 (Homo sapiens) (UniProt Q8NGK0)
T16 sequence (whole entry): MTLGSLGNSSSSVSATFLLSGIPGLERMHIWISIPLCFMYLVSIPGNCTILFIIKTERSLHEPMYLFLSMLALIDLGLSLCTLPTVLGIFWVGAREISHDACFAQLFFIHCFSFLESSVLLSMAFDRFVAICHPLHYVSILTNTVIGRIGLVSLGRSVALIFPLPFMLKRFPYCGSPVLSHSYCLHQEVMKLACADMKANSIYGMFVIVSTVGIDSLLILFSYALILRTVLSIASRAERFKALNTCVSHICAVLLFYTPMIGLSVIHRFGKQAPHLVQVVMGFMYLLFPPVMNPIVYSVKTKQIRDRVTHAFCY
Method in brief: as §1

OR51I1 (Homo sapiens) = target: T17, OR51I1 (Homo sapiens) (UniProt Q9H343)
T17 sequence (whole entry): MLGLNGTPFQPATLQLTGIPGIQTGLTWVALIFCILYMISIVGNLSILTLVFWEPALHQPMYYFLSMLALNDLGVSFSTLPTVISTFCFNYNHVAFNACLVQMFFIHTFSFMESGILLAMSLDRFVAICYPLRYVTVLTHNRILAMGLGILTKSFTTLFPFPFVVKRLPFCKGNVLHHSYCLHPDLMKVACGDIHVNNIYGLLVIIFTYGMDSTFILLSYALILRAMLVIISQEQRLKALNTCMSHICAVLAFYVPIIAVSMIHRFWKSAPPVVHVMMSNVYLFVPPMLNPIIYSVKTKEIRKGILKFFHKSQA
Method in brief: as §1

Measured: odorant receptor agonist call;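 further: active if original authors judged signal statistically different from baseline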

CCC1OC(C)=C(O)C1=O (stereo not drawn)
inactive: all assays above

CCCCCCCCCC(=O)OC
inactive: OR51B5 (Homo sapiens)
